Assay outcomes deposited in PubChem BioAssay by Sanford-Burnham Center for Chemical Genomics.
Most compounds without a hit are left out; they make up all but 1.5% or so of the library.
APJ antagonist: blocks the human apelin receptor APJ. 330,000 tested, 0.32% active. CHO-K1 APJ beta-arrestin complementation, luminescence. P35414. inhibition, % at 20 µM;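 active means inhibition above about 40% at 20 µM, limit read from the data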;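 further: cells challenged with 10 nM apelin-13 agonist together with compound; plate controls were apelin-13 plus DMSO wells for no effect and DMSO wells lacking apelin-13 for full effect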
APJ agonist: activates the human apelin receptor APJ | P35414 | CHO-K1 APJ PathHunter beta-arrestin, luminescence; 0% DMSO wells, 100% apelin | activation, % at 20 µM | 330,000 tested, 0.11% active | AID 2520;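 active means activation more than six SD over the plate average, tested at 20 µM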;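 further: 0% = DMSO alone and 100% = apelin-13 at 10 nM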
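Test system: CHO-K1 APJ beta-arrestin complementation cell line | Compound: Single test compound dose, 20 µM final, 1% DMSO | Incubation: Compound 90 min 25 °C, reagent 1 h | Measured by: beta-gal luminescence | Read-out basis: APJ–arrestin association signal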
EBI2 antag: antagonists of human EBI2 receptor; P32249; EBI2 beta-arrestin recruitment, luminescence, 7a,25-OHC stimulated; inhibition, % at 5 µM; 360,000 tested, 0.81% active; AID 651636; in the data active means inhibition above about 38%;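 further: enzyme fragment complementation signal reports receptor beta-arrestin coupling in cells; 0% = agonist plus DMSO wells and 100% = wells without agonist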
CXCR6 inh: blocks human CXCR6 beta-arrestin recruitment; 360,000 tested, 0.36% active; AID 602244; inhibition, % at 20 µM; O00574; CHO-K1 PathHunter CXCR6 beta-arrestin, luminescence; in the data active means inhibition above about 34%, passing the limit was not always enough;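 further: antagonist mode with CXCL16 agonist at 10 nM final; 0% = 10 nM CXCL16 with DMSO and 100% = unstimulated wells without agonist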
CCR6 antagonist: antagonists of human CCR6 receptor | AID 493098 | inhibition, % at 20 µM | P51684 | CHO-K1 CCR6 PathHunter beta-arrestin, luminescence, CCL20-stimulated | 340,000 tested, 0.49% active;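 active means compounds whose inhibition of the agonist-driven luminescence signal at 20 µM reaches about 50%, limit read from the data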;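 further: cells stimulated with CCL20 at 14 nM final; plate controls were DMSO with CCL20 for no effect and DMSO without agonist for full effect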
Target sequence (P51684 whole entry, looked up): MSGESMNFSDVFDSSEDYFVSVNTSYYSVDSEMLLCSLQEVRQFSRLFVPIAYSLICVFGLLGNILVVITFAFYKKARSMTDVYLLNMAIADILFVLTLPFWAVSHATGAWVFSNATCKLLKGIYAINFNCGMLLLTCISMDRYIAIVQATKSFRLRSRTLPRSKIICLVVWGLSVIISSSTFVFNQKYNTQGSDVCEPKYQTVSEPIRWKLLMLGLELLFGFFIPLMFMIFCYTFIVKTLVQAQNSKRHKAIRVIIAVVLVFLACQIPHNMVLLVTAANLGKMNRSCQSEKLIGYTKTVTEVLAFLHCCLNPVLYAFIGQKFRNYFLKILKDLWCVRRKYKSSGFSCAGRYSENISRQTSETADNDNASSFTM
* hit, by the source's call; . = no result shown.

SMILES	APJ antagonist	APJ agonist	EBI2 antag	CXCR6 inh	CCR6 antagonist
O=C(N/N=C/c1cc(Br)cc(Br)c1O)c1cccc(N2CCCC2=O)c1	-23	0	5	-20	54*
Cc1cccc(-c2cc3c(nn2)-c2ccccc2C3=O)c1	17	-11	31	26	42
COc1ccc(CCN2C(=O)C=CC2=O)cc1OC	.	.	8	93*	109*
CCc1nc2ccc(C(=O)NCCN(C)C)cn2c1N(CC)CCOC	.	.	-11	-4	.
Cc1oc2c(CN3CCCCC3)c(O)ccc2c(=O)c1-c1ccc(Cl)cc1	20	-2	-2	5	6
O=C(Cn1ccc2ccccc2c1=O)Nc1ccc2c(c1)OCO2	-5	-5	-8	-6	69*
O=C(O)c1cc(O)c2c(c1)[C@@H]([C@H]1c3cc(C(=O)O)cc(O)c3C(=O)c3c(O[C@@H]4O[C@H](CO)[C@@H](O)[C@H](O)[C@H]4O)cccc31)c1cccc(OC3O[C@H](CO)[C@@H](O)[C@H](O)[C@H]3O)c1C2=O (stereo partly specified)	22	4	-15	-10	79*
O=C(/C=C/c1ccccc1)NNc1ccc(Cl)cc1	62*	-8	4	7	12
O=C(CNc1ccccc1)c1ccc([N+](=O)[O-])cc1	-7	6	-3	-7	20
O=C(c1cc2ccccc2o1)N1CCCC1	1	-1	-5	3	14
Cc1cc(C)nc(N/N=C/c2cc(Br)ccc2O)n1	3	-3	1	44*	44
COc1cc(/C=N/NC(=O)C(Cc2c[nH]c3ccccc23)NC(=O)OCC(C)C)cc([N+](=O)[O-])c1O (stereo unspecified)	44*	-3	2	14	32
CC(C)NC(=O)C1(C)CN(S(C)(=O)=O)CC(=O)N1C1CCN(Cc2ccccc2)CC1 (stereo unspecified)	.	.	6	.	.
O=Cc1ccc(C(=O)OCC(=O)NC(=O)Nc2ccccc2F)cc1	-6	-3	15	4	13
O=C1c2ccccc2-c2nnc(-c3ccc(F)cc3)cc21	7	-7	48*	20	45
COc1ccc(N(CC(O)CN2CCOCC2)S(=O)(=O)c2ccccc2)cc1 (stereo unspecified)	-8	-4	-5	3	3
C=CCn1c(CNC(=O)c2ccccc2F)nnc1SCC(=O)N1CCOCC1	-2	-3	3	1	-1
O=C(OCn1ncc(Br)c(Br)c1=O)c1ccccc1Cl	28	0	47*	49*	43
Cc1cc(=O)nc2c3ccccc3n(CC(=O)Nc3ccccc3Br)n12	5	-1	11	1	18
Cc1ccc(/C=N/NC(=O)CCn2nc(C)cc2C)c(C)c1	0	-3	6	12	4
Cc1cc(C)c(S(=O)(=O)Nc2nnc(C3CCCCC3)s2)c(C)c1	12	-4	-1	2	-16
CCN(CC)c1ccc(/C=C(/C#N)c2nc3ccc(C)cc3[nH]2)c(OC(C)C)c1	27	-6	35	22	52*
Cc1ccc(C)c(NC(=O)CN2C(=O)NC(C)(c3ccc4c(c3)OCCO4)C2=O)c1 (stereo unspecified)	12	-2	-7	-6	16
CC(C)NC(=O)C1(C)CSCC(=O)N1Cc1cccc(C(F)(F)F)c1 (stereo unspecified)	.	.	0	.	.
COC(=O)C1=C(C)N(Cc2ccc(C)cc2)C(=O)/C1=C\c1cc(OC)c(OC)c(OC)c1	3	-1	37	12	38
SMILES	APJ antagonist	APJ agonist	EBI2 antag	CXCR6 inh	CCR6 antagonist
Cn1cc([N+](=O)[O-])c(C(=O)NCc2cc3cc(Cl)ccc3[nH]2)n1	2	0	-3	-6	-31
Nc1c(Cl)ncnc1N/N=C/c1ccccn1	.	.	.	.	50*
CC(C)SC1=NC(C)(C)C=C(/C=C/c2ccc(Cl)cc2Cl)N1	1	-9	6	14	51*
Cc1ccc(NC2=C/C(=N\S(=O)(=O)c3cccs3)c3ccccc3C2=O)c(C)c1	24	-6	26	33	59*
Cc1nnc(N=c2ssnc2Cl)o1	21	-1	41*	13	56*
CCOC(=O)/C(=C\c1cccnc1)C(=O)c1cc(C(C)=O)c(Nc2ccccc2)s1	69*	-5	81*	93*	100*
S=C(N/N=C/c1ccc(Br)cc1)N1CCCCC1	11	-7	37	-6	17
O=C(/C=C/c1cccnc1)/C=C/c1cccnc1	.	.	23	38	59*
CCN1/C(=c2/s/c(=C3/C(=O)N(c4ccccc4)N=C3C)n(CC)c2=O)C=Cc2ccccc21	11	-2	-1	10	52*
CCOC(=O)/C(=C\c1ccc(OC(F)F)cc1)C1=Nn2c(nnc2-c2ccc(Cl)cc2)SC1	.	.	54*	18	22
O=C(COc1cccc(Br)c1)NN=C1c2ccccc2-c2ccccc21	2	-1	-2	-6	8
CCC1CCC/C1=N\NC(=O)c1ccoc1C (stereo unspecified)	11	-3	5	-3	5
CCOc1ccc(N2C(=O)CC(NCC#N)C2=O)cc1 (stereo unspecified)	7	-3	0	5	2
CCOC(=O)c1ccc(N=Cc2nc(-c3ccccc3)oc2OC(C)=O)cc1	17	-4	-17	20	50*
CCOc1ccc2c(c1)C(=NNC(=O)c1ccncc1)c1cc(OCC)ccc1-2	57*	-12	8	34	40
CNC(=O)c1c(NC(=O)c2nc3ccccc3s2)sc2c1CCC2	39	-6	10	40*	.
O=C(C#Cc1ccccc1)c1ccc([N+](=O)[O-])cc1	12	2	25	71*	55*
CCOc1cc(CNCc2ccncc2)cc(Br)c1OCc1ccc(F)cc1	9	2	59*	-1	8
O=c1c2cc(Br)ccc2[nH]c(=S)n1Cc1ccccc1	7	-2	11	-4	4
CN(C)c1ccc(C=c2c3cc([N+](=O)[O-])ccc3n3c2cc(-c2ccccc2)[n+]3C)cc1	.	.	14	49*	68*
C/C(=N/Nc1ccc(C(=O)c2c(C)cc3ccccn23)cc1[N+](=O)[O-])c1ccc(O)cc1	.	.	19	37*	47
O=[N+]([O-])c1ccc(N=Nc2c(Cl)cc(O)cc2Cl)cc1	.	.	5	44*	74*
COc1cc(/C=C2\C(=O)N(c3ccc(NC(C)=O)cc3)N=C2c2ccccc2)ccc1O	40	-4	9	46*	48
Cc1ccc(N=Cc2c(O)c3ccccc3oc2=O)cc1F	9	1	-8	4	0
C=CCOc1ccccc1C(=O)/C=C1/C(=O)Nc2ccccc21	18	3	53*	12	45
Nc1c(O)ccc2c1C(=O)c1ccccc1C2=O	.	.	.	.	50*
COc1ccc(-c2cn(Cc3ccc4c(c3)C(=O)c3ccccc3C4=O)nn2)cc1	-108	19	-11	-10	6
